Assay results reported in ChEMBL document CHEMBL4425094, “Novel Benzo[a]quinolizidine Analogs Induce Cancer Cell Death through Paraptosis and Apoptosis” (J Med Chem, 2016).

Columns and labels:
[1] = system: MDA-MB-231; assay: Cytotoxicity against human MDA-MB-231 cells assessed as cell growth inhibition after 24 hrs by MTT assay; assay type: functional, cell-based; conditions: MDA-MB-231, 24 h
Outline: (§1)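 Cells seeded 24 h in RPMI 1640 + 10% FBS. RWPE-1 was kept in K-SFM with bovine pituitary extract and EGF. Cells then exposed to compounds for 24 h at 37 °C, 5% CO2, with DMSO vehicle and docetaxel as positive control. MTT added for 4 h, absorbance read at 570 nm. Triplicate runs, IC50 reported as mean of three experiments.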

[2] = system: HeLa; assay: Cytotoxicity against human HeLa cells assessed as cell growth inhibition after 24 hrs by MTT assay; assay type: functional, cell-based; outline: as §1
[3] = system: K562; assay: Cytotoxicity against human K562 cells assessed as cell growth inhibition after 24 hrs by MTT assay; assay type: functional, cell-based; conditions: K562, 24 h; outline: as §1
[4] = system: PC-3; assay: Cytotoxicity against human PC3 cells assessed as cell growth inhibition after 24 hrs by MTT assay; assay type: functional, cell-based; conditions: PC-3, 24 h; outline: as §1
[5] = system: DU-145; assay: Cytotoxicity against human DU145 cells assessed as cell growth inhibition after 24 hrs by MTT assay; assay type: functional, cell-based; conditions: DU-145, 24 h; outline: as §1
[6] = system: MCF7; assay: Cytotoxicity against human MCF7 cells assessed as cell growth inhibition after 24 hrs by MTT assay; assay type: functional, cell-based; conditions: MCF7, 24 h; outline: as §1
[7] = system: RWPE-1; assay: Cytotoxicity against human RWPE1 cells assessed as cell growth inhibition after 24 hrs by MTT assay; assay type: cell-based; conditions: RWPE-1, 24 h; outline: as §1

Structure (SMILES) | IC50 [1] [µM] | IC50 [2] [µM] | IC50 [3] [µM] | IC50 [4] [µM] | IC50 [5] [µM] | IC50 [6] [µM] | IC50 [7] [µM]
C[C@@H]1CC(=O)C[C@H]2c3cc(OCc4cc(F)cc(F)c4)c(OCc4cc(F)cc(F)c4)cc3CCN12 (relative stereo) | > 20 | > 20 | > 20 | > 20 | > 20 | > 20 | > 20
O=C1C[C@@H](c2ccccc2)N2CCc3cc(OCc4ccccc4)c(OCc4ccccc4)cc3[C@@H]2C1 (relative stereo) | > 20 | > 20 | > 20 | > 20 | > 20 | > 20 | > 20
C[C@@H]1CC(=O)C[C@H]2c3cc(OCc4cccc(F)c4)c(OCc4cccc(F)c4)cc3CCN12 | 1.3 | > 20 | > 20 | > 20 | > 20 | > 20 | > 20
CCC[C@@H]1C[C@@H](O)/C=C\C(CC)[C@H]2c3cc(OCc4ccccc4)c(OCc4ccccc4)cc3CCN12 (stereo not given in full) | 2.72 | 3.43 | 5.61 |  |  |  | 
C[C@@H]1C[C@H](O)C[C@H]2c3cc(OCc4ccc(C(C)(C)C)cc4)c(OCc4ccc(C(C)(C)C)cc4)cc3CCN12 | 1.46 | 2.56 | 2.88 |  |  |  | 
O=C1C[C@@H](c2ccccc2)N2CCc3ccccc3[C@@H]2C1 (relative stereo) | > 20 | > 20 | > 20 | > 20 | > 20 | > 20 | > 20
O[C@H]1C[C@@H](c2ccccc2)N2CCc3cc(OCc4ccccc4)c(OCc4ccccc4)cc3[C@@H]2C1 | > 20 | > 20 | > 20 | > 20 | > 20 | > 20 | > 20
CCCCCCCCCCCCCCCCOc1cc2c(cc1OCCCCCCCCCCCCCCCC)[C@@H]1C[C@@H](O)C[C@@H](C)N1CC2 | > 20 | > 20 | > 20 | > 20 | > 20 | > 20 | > 20
O=C1C[C@@H](c2ccccc2)N2CCc3cc(OCc4ccccc4)ccc3[C@@H]2C1 (relative stereo) | > 20 | > 20 | > 20 | > 20 | > 20 | > 20 | > 20
CCC[C@@H]1CC(=O)C[C@H]2c3cc(OCc4ccccc4)c(OCc4ccccc4)cc3CCN12 (relative stereo) | > 20 | > 20 | > 20 | > 20 | > 20 | > 20 | > 20
O=[N+]([O-])c1ccc([C@@H]2C[C@@H](O)C[C@H]3c4cc(OCc5ccccc5)c(OCc5ccccc5)cc4CCN23)cc1 | > 20 | > 20 | > 20 | > 20 | > 20 | > 20 | > 20
c1ccc(COc2cc3c(cc2OCc2ccccc2)[C@@H]2CCC[C@@H](c4ccccc4)N2CC3)cc1 | > 20 | > 20 | > 20 | > 20 | > 20 | > 20 | > 20
CCC[C@@H]1C[C@@H](O)C[C@H]2c3cc(OCc4ccccc4)c(OCc4ccccc4)cc3CCN12 | 2.57 | 2.38 | 2.32 |  |  |  | 
CC[C@@H]1CC(=O)C/C=C(/C)[C@H]2c3cc(OCc4ccccc4)c(OCc4ccccc4)cc3CCN12 (relative stereo) | > 20 | > 20 | > 20 | > 20 | > 20 | > 20 | > 20
O=C1C[C@@H](c2ccccc2)N2CCc3ccc(OCc4ccccc4)cc3[C@@H]2C1 (relative stereo) | > 20 | > 20 | > 20 | > 20 | > 20 | > 20 | > 20
COc1ccc([C@@H]2C[C@H](O)C[C@H]3c4cc(OCc5ccccc5)c(OCc5ccccc5)cc4CCN23)cc1 | > 20 | > 20 | > 20 | > 20 | > 20 | > 20 | > 20
CCCCCCOc1cc2c(cc1OCCCCCC)[C@@H]1C[C@@H](O)C[C@@H](C)N1CC2 | > 20 | > 20 | > 20 | > 20 | > 20 | > 20 | > 20
O[C@@H]1C[C@@H](c2ccccc2)N2CCc3ccc(OCc4ccccc4)cc3[C@@H]2C1 | > 20 | > 20 | > 20 | > 20 | > 20 | > 20 | > 20

Structure (SMILES) | IC50 [1] [µM] | IC50 [2] [µM] | IC50 [3] [µM] | IC50 [4] [µM] | IC50 [5] [µM] | IC50 [6] [µM] | IC50 [7] [µM]
COc1cc([C@@H]2C[C@@H](O)C[C@H]3c4cc(OCc5ccccc5)c(OCc5ccccc5)cc4CCN23)cc(OC)c1OC | > 20 | > 20 | > 20 | > 20 | > 20 | > 20 | > 20
O[C@@H]1C[C@@H](c2ccccc2)N2CCc3cc4c(cc3[C@@H]2C1)OCO4 | > 20 | > 20 | > 20 | > 20 | > 20 | > 20 | > 20
CCC[C@@H]1C[C@H](O)C/C=C(/CC)[C@H]2c3cc(OCc4ccccc4)c(OCc4ccccc4)cc3CCN12 | > 20 | > 20 | > 20 | > 20 | > 20 | > 20 | > 20
C[C@@H]1CC(=O)C[C@H]2c3cc(OCc4cc(C(F)(F)F)cc(C(F)(F)F)c4)c(OCc4cc(C(F)(F)F)cc(C(F)(F)F)c4)cc3CCN12 (relative stereo) | > 20 | > 20 | > 20 | > 20 | > 20 | > 20 | > 20
COc1ccc([C@@H]2CC(=O)C[C@H]3c4cc(OCc5ccccc5)c(OCc5ccccc5)cc4CCN23)cc1OC (relative stereo) | > 20 | > 20 | > 20 | > 20 | > 20 | > 20 | > 20
Oc1cc2c(cc1O)[C@@H]1C[C@@H](O)C[C@@H](c3ccccc3)N1CC2 | > 20 | > 20 | > 20 | > 20 | > 20 | > 20 | > 20
COc1ccc([C@@H]2CC(=O)C[C@H]3c4cc(OCc5cc(F)cc(F)c5)c(OCc5cc(F)cc(F)c5)cc4CCN23)cc1OC (relative stereo) | > 20 | > 20 | > 20 | > 20 | > 20 | > 20 | > 20
CCCCCCOc1cc2c(cc1OCCCCCC)[C@@H]1CC(=O)C[C@@H](C)N1CC2 (relative stereo) | > 20 | > 20 | > 20 | > 20 | > 20 | > 20 | > 20
CC[C@@H]1C[C@H](O)C[C@H]2c3cc(OCc4ccccc4)c(OCc4ccccc4)cc3CCN12 | 10.2 | 5.27 | 3.81 | 3.52 | 3.37 | 3.02 | 
C[C@@H]1C[C@H](O)C[C@H]2c3cc(OCc4cc(F)cc(F)c4)c(OCc4cc(F)cc(F)c4)cc3CCN12 | 3.16 | 3.04 | 2.29 |  |  |  | 
C[C@@H]1C[C@H](O)C[C@H]2c3cc(OCc4ccc(Br)cc4)c(OCc4ccc(Br)cc4)cc3CCN12 | 2.25 | 2.88 | 3.15 |  |  |  | 2.89
C[C@@H]1C[C@@](C)(O)C[C@H]2c3cc(OCc4ccccc4)c(OCc4ccccc4)cc3CCN12 | 6.47 | 5.21 |  | 2.6 | 2.11 | 1.39 | 
CCC[C@@H]1C[C@H](O)C[C@H]2c3cc(OCc4ccccc4)c(OCc4ccccc4)cc3CCN12 | 6.72 | 5.49 | 3.88 |  |  |  | 
C[C@@]1(O)C[C@@H](c2ccccc2)N2CCc3cc(OCc4ccccc4)c(OCc4ccccc4)cc3[C@@H]2C1 | 5.48 | 6.57 | 1.98 |  | 11.6 | 9.2 | 2.02
CC1(C)C[C@@H](O)C[C@H]2c3cc(OCc4ccccc4)c(OCc4ccccc4)cc3CCN21 (relative stereo) | 5.01 | 7.22 | 5.44 |  |  |  | 
CCC[C@@H]1C[C@@](C)(O)C[C@H]2c3cc(OCc4ccccc4)c(OCc4ccccc4)cc3CCN12 | 2.37 | 6.34 | 6.81 |  |  |  | 
C[C@@H]1CC(=O)C[C@H]2c3cc(OCc4ccccc4)c(OCc4ccccc4)cc3CCN12 (relative stereo) | 2.52 | 2.99 | > 20 | 2.27 | 4.25 | 2.23 | 
C[C@@H]1C[C@H](O)C[C@H]2c3cc(OCc4ccccc4)c(OCc4ccccc4)cc3CCN12 | 7.22 | 1.06 | 3.26 | 7.67 | 1.95 | 2.5 | 
